Measurements as given in ChEMBL document CHEMBL1126014, “New conformationally restricted 99mTc N2S2 complexes as myocardial perfusion imaging agents” (J Med Chem, 1992).

Tests used:
Rattus norvegicus [1] = assay: Biodistribution of the radiolabeled compound (2-5 uCi) in rat skin 15 mins after i.v. administration; type: ADME, organism-based, Zone of skin; settings: in vivo, iv, 0.25 h
Procedure, shortened: (§1)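 Rats given the 99mTc complex iv. At set times, blood was drawn by cardiac puncture and the animals were killed at once by cardiectomy. Organs were excised, weighed and gamma-counted. Percent dose per organ was found by comparing tissue radioactivity with suitable dilutions of the injected dose.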

Rattus norvegicus [2] = assay: Biodistribution of the radiolabeled compound (2-5 uCi) in rat skin 2 mins after i.v. administration; type: ADME, organism-based, Zone of skin; settings: in vivo, iv; procedure, shortened: as §1
Rattus norvegicus [3] = assay: Heart by blood ratio of the radiolabeled compound (2-5 uCi) in rat 2 mins after i.v. administration; settings: in vivo, iv
Rattus norvegicus [4] = assay: Biodistribution of the radiolabeled compound (2-5 uCi) in rat brain 65 mins after i.v. administration; type: ADME, organism-based; settings: in vivo, iv; procedure, shortened: as §1
Rattus norvegicus [5] = assay: Biodistribution of the radiolabeled compound (2-5 uCi) in rat lung 65 mins after i.v. administration; type: ADME, organism-based; settings: in vivo, iv; procedure, shortened: as §1
Rattus norvegicus [6] = assay: Biodistribution of the radiolabeled compound (2-5 uCi) in rat skin 65 mins after i.v. administration; type: ADME, organism-based, Zone of skin; settings: in vivo, iv; procedure, shortened: as §1
[7] = Partition coefficient in buffer containing 0.1 M NH4PF6; type: ADME; settings: octanol/water
Procedure, shortened: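 The 99mTc complex was mixed with 3 g each of 1-octanol and 50 mM phosphate buffer pH 7.4 containing 0.1 M NH4PF6. Tubes were vortexed three times for 1 min at room temperature and centrifuged 5 min. Weighed samples of each layer were gamma-counted. PC = counts per gram in octanol / counts per gram in aqueous.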

Rattus norvegicus [8] = assay: Biodistribution of the radiolabeled compound (2-5 uCi) in rat liver 15 mins after i.v. administration; type: ADME, organism-based; settings: in vivo, iv, 0.25 h; procedure, shortened: as §1
Rattus norvegicus [9] = assay: Heart/blood ratio of the radiolabeled compound (2-5 uCi) in rat 15 mins after i.v. administration; settings: in vivo, iv, 0.25 h
[10] = Partition coefficient in buffer containing 0.1 M NaCl; type: ADME; settings: octanol/water
Procedure, shortened: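 Octanol/buffer partition: the 99mTc complex was shaken with 3 g 1-octanol plus 3 g 50 mM phosphate pH 7.4 containing 0.1 M NaCl. Vortexing was 3 × 1 min at room temperature, followed by 5 min centrifugation. Weighed samples from both layers were gamma-counted. Ratio = octanol counts/g over aqueous counts/g.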

Rattus norvegicus [11] = assay: Biodistribution of the radiolabeled compound (2-5 uCi) in rat heart 15 mins after i.v. administration; type: ADME, organism-based; settings: in vivo, iv, 0.25 h; procedure, shortened: as §1
Rattus norvegicus [12] = assay: Biodistribution of the radiolabeled compound (2-5 uCi) in rat liver 65 mins after i.v. administration; type: ADME, organism-based; settings: in vivo, iv; procedure, shortened: as §1
Rattus norvegicus [13] = assay: Biodistribution of the radiolabeled compound (2-5 uCi) in rat muscle 65 mins after i.v. administration; type: ADME, organism-based, Muscle tissue; settings: in vivo, iv; procedure, shortened: as §1
Rattus norvegicus [14] = assay: Biodistribution of the radiolabeled compound (2-5 uCi) in rat spleen 15 mins after i.v. administration; type: ADME, organism-based; settings: in vivo, iv, 0.25 h; procedure, shortened: as §1
Rattus norvegicus [15] = assay: Biodistribution of the radiolabeled compound (2-5 uCi) in rat kidney 2 mins after i.v. administration; type: ADME, organism-based; settings: in vivo, iv; procedure, shortened: as §1
Rattus norvegicus [16] = assay: Biodistribution of the radiolabeled compound (2-5 uCi) in rat muscle 15 mins after i.v. administration; type: ADME, organism-based, Muscle tissue; settings: in vivo, iv, 0.25 h; procedure, shortened: as §1
Rattus norvegicus [17] = assay: Biodistribution of the radiolabeled compound (2-5 uCi) in rat spleen 65 mins after i.v. administration; type: ADME, organism-based; settings: in vivo, iv; procedure, shortened: as §1
Rattus norvegicus [18] = assay: Biodistribution of the radiolabeled compound (2-5 uCi) in rat kidney 65 mins after i.v. administration; type: ADME, organism-based; settings: in vivo, iv; procedure, shortened: as §1
Rattus norvegicus [19] = assay: Biodistribution of the radiolabeled compound (2-5 uCi) in rat heart 2 mins after i.v. administration; type: ADME, organism-based; settings: in vivo, iv; procedure, shortened: as §1
Rattus norvegicus [20] = assay: Biodistribution of the radiolabeled compound (2-5 uCi) in rat blood 65 mins after i.v. administration; type: ADME, organism-based; settings: in vivo, iv; procedure, shortened: as §1
Rattus norvegicus [21] = assay: Biodistribution of the radiolabeled compound (2-5 uCi) in rat brain 15 mins after i.v. administration; type: ADME, organism-based; settings: in vivo, iv, 0.25 h; procedure, shortened: as §1
Rattus norvegicus [22] = assay: Heart by blood ratio of the radiolabeled compound (2-5 uCi) in rat 65 mins after i.v. administration; settings: in vivo, iv
Rattus norvegicus [23] = assay: Biodistribution of the radiolabeled compound (2-5 uCi) in rat spleen 2 mins after i.v. administration; type: ADME, organism-based; settings: in vivo, iv; procedure, shortened: as §1
Rattus norvegicus [24] = assay: Biodistribution of the radiolabeled compound (2-5 uCi) in rat blood 15 mins after i.v. administration; type: ADME, organism-based; settings: in vivo, iv, 0.25 h; procedure, shortened: as §1
Rattus norvegicus [25] = assay: Biodistribution of the radiolabeled compound (2-5 uCi) in rat brain 2 mins after i.v. administration; type: ADME, organism-based; settings: in vivo, iv; procedure, shortened: as §1
Rattus norvegicus [26] = assay: Biodistribution of the radiolabeled compound (2-5 uCi) in rat muscle 2 mins after i.v. administration; type: ADME, organism-based, Muscle tissue; settings: in vivo, iv; procedure, shortened: as §1
Rattus norvegicus [27] = assay: Biodistribution of the radiolabeled compound (2-5 uCi) in rat blood 2 mins after i.v. administration; type: ADME, organism-based; settings: in vivo, iv; procedure, shortened: as §1
Rattus norvegicus [28] = assay: Biodistribution of the radiolabeled compound (2-5 uCi) in rat kidney 15 mins after i.v. administration; type: ADME, organism-based; settings: in vivo, iv, 0.25 h; procedure, shortened: as §1
Rattus norvegicus [29] = assay: Biodistribution of the radiolabeled compound (2-5 uCi) in rat lung 2 mins after i.v. administration; type: ADME, organism-based; settings: in vivo, iv; procedure, shortened: as §1
Rattus norvegicus [30] = assay: Biodistribution of the radiolabeled compound (2-5 uCi) in rat heart 65 mins after i.v. administration; type: ADME, organism-based; settings: in vivo, iv; procedure, shortened: as §1
Rattus norvegicus [31] = assay: Biodistribution of the radiolabeled compound (2-5 uCi) in rat lung 15 mins after i.v. administration; type: ADME, organism-based; settings: in vivo, iv, 0.25 h; procedure, shortened: as §1
Rattus norvegicus [32] = assay: Biodistribution of the radiolabeled compound (2-5 uCi) in rat liver 2 mins after i.v. administration; type: ADME, organism-based; settings: in vivo, iv; procedure, shortened: as §1

Row | SMILES | Biodistribution (Rattus norvegicus [1]) [dose/organ %] | Biodistribution (Rattus norvegicus [2]) [dose/organ %] | heart/blood ratio (Rattus norvegicus [3]) | Biodistribution (Rattus norvegicus [4]) [dose/organ %] | Biodistribution (Rattus norvegicus [5]) [dose/organ %] | Biodistribution (Rattus norvegicus [6]) [dose/organ %] | Partition coefficient [7] | Biodistribution (Rattus norvegicus [8]) [dose/organ %] | heart/blood ratio (Rattus norvegicus [9]) | Partition coefficient [10] | Biodistribution (Rattus norvegicus [11]) [dose/organ %] | Biodistribution (Rattus norvegicus [12]) [dose/organ %] | Biodistribution (Rattus norvegicus [13]) [dose/organ %] | Biodistribution (Rattus norvegicus [14]) [dose/organ %] | Biodistribution (Rattus norvegicus [15]) [dose/organ %] | Biodistribution (Rattus norvegicus [16]) [dose/organ %] | Biodistribution (Rattus norvegicus [17]) [dose/organ %] | Biodistribution (Rattus norvegicus [18]) [dose/organ %] | Biodistribution (Rattus norvegicus [19]) [dose/organ %] | Biodistribution (Rattus norvegicus [20]) [dose/organ %] | also measured
1 | CC(C)(S)CN1CCCN(CC(C)(C)S)CC1 | 5.16 | 7.45 | 1.18 | 0.007 | 0.23 | 6.8 | 11.5 | 27.48 | 3.33 | 1.19 | 0.38 | 15.23 | 8.66 | 0.26 | 19.37 | 6.98 | 0.22 | 4.26 | 0.42 | 0.77 | Biodistribution (Rattus norvegicus [21]): 0.01 dose/organ %; heart/blood ratio (Rattus norvegicus [22]): 4.8; Biodistribution (Rattus norvegicus [23]): 0.41 dose/organ %; Biodistribution (Rattus norvegicus [24]): 1.14 dose/organ %; Biodistribution (Rattus norvegicus [25]): 0.04 dose/organ %; Biodistribution (Rattus norvegicus [26]): 9.08 dose/organ %; Biodistribution (Rattus norvegicus [27]): 3.57 dose/organ %; Biodistribution (Rattus norvegicus [28]): 15.9 dose/organ %; Biodistribution (Rattus norvegicus [29]): 0.56 dose/organ %; Biodistribution (Rattus norvegicus [30]): 0.37 dose/organ %; Biodistribution (Rattus norvegicus [31]): 0.28 dose/organ %; Biodistribution (Rattus norvegicus [32]): 25.92 dose/organ %
2 | CC(C)(S)CN1CCN(CC(C)(C)S)CC1 | 14.13 | 6.65 | 0.29 | 0.003 | 0.12 | 7.13 | 10.75 | 29.63 | 0.5 | 1.09 | 0.1 | 20.2 | 5.06 | 0.25 | 15.71 | 10.12 | 0.08 | 1.09 | 0.21 | 0.7 | Biodistribution (Rattus norvegicus [21]): 0.01 dose/organ %; heart/blood ratio (Rattus norvegicus [22]): 1; Biodistribution (Rattus norvegicus [23]): 0.57 dose/organ %; Biodistribution (Rattus norvegicus [24]): 2 dose/organ %; Biodistribution (Rattus norvegicus [25]): 0.03 dose/organ %; Biodistribution (Rattus norvegicus [26]): 10.67 dose/organ %; Biodistribution (Rattus norvegicus [27]): 7.16 dose/organ %; Biodistribution (Rattus norvegicus [28]): 9.43 dose/organ %; Biodistribution (Rattus norvegicus [29]): 0.62 dose/organ %; Biodistribution (Rattus norvegicus [30]): 0.07 dose/organ %; Biodistribution (Rattus norvegicus [31]): 0.23 dose/organ %; Biodistribution (Rattus norvegicus [32]): 31.81 dose/organ %
